Test results from ChEMBL document CHEMBL5038571, “Design and Synthesis of EZH2-Based PROTACs to Degrade the PRC2 Complex for Targeting the Noncatalytic Activity of EZH2” (J Med Chem, 2021).
Calls of active or inactive are those of the source. The rule behind the calls is not given here.

How the values were obtained:
[1] = target: T1, Protein cereblon/Histone-lysine N-methyltransferase EZH2 (Homo sapiens) (UniProt Q15910+Q96SW2); test: PROTAC activity at CRBN E3 ligase/EZH2 in PRC2 complex in human WSUDLCL2 cells assessed as induction of SUZ12 degradation at 1 uM incubated for 48 hrs by Western blot analysis relative to control; type: cell-based
T1 sequence (Q15910 whole entry, looked up): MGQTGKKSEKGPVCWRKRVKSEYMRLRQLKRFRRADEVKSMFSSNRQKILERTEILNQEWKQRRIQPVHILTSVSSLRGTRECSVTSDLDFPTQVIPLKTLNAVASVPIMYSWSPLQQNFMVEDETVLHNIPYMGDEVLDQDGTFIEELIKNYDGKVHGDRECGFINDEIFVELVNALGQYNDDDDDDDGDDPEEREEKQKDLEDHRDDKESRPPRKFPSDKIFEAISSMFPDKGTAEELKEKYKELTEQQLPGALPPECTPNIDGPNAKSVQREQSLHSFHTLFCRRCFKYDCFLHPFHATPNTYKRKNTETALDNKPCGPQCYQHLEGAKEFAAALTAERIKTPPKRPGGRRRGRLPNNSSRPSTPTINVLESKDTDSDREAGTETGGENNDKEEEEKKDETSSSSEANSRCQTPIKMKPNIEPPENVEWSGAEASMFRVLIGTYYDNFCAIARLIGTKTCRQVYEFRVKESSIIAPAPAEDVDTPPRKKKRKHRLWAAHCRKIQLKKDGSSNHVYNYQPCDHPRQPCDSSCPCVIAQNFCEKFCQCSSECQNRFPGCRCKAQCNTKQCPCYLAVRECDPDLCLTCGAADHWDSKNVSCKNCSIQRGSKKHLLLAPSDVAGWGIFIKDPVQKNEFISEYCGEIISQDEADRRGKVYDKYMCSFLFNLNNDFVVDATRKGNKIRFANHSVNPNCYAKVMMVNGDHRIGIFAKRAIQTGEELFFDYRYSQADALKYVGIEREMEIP
T1 sequence (Q96SW2 whole entry, looked up): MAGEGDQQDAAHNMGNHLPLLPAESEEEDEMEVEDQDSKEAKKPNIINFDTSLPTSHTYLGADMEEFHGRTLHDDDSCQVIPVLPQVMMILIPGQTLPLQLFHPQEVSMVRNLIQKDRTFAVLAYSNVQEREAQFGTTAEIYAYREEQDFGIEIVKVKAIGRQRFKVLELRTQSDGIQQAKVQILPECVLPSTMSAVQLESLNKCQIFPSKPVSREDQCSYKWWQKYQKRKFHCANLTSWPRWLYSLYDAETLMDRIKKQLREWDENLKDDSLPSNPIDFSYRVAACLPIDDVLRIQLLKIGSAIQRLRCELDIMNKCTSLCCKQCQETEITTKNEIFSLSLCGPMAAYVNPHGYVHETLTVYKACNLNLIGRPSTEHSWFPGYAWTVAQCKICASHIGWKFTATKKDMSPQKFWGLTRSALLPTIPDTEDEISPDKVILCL
Procedure, shortened: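 WSU-DLCL-2 cells treated 48 h (1 μM for the single-concentration screen), lysed; SDS-PAGE, nitrocellulose transfer, 5% milk block, primary antibody 4 °C overnight, chemiluminescence. Bands quantified by densitometry, normalized to GAPDH, expressed relative to DMSO-treated cells; mean ± SD of three independent experiments, t-test.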

[2] = target: T1, Protein cereblon/Histone-lysine N-methyltransferase EZH2 (Homo sapiens); test: PROTAC activity at CRBN E3 ligase/EZH2 in PRC2 complex in human WSUDLCL2 cells assessed as induction of SUZ12 degradation at 10 uM incubated for 48 hrs by Western blot analysis; type: cell-based
[3] = target: T1, Protein cereblon/Histone-lysine N-methyltransferase EZH2 (Homo sapiens); test: PROTAC activity at CRBN E3 ligase/EZH2 in PRC2 complex in human WSUDLCL2 cells assessed as induction of EED degradation at 1 uM measured up to 2 hrs by Western blot analysis; type: cell-based; settings: time hrs <=2
[4] = target: T1, Protein cereblon/Histone-lysine N-methyltransferase EZH2 (Homo sapiens); test: PROTAC activity at CRBN E3 ligase/EZH2 in PRC2 complex in human WSUDLCL2 cells assessed as induction of RbAp48 degradation by measuring reduction in RbAp48 protein level at 1 uM measured after 48 to 72 hrs by Western blot analysis; type: cell-based; settings: time 48-72 hrs
[5] = tested on: WSUDLCL2; test: Effect on Histone H3 methylation in human WSUDLCL2 cells assessed as reduction in H3K9me3 levels at upto 10 uM incubated for 48 hrs by Western blot analysis; type: functional, cell-based; settings: dose microM <=10, time 48.0 hrs
Procedure, shortened: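 Lysates run on SDS-PAGE and transferred to nitrocellulose. Membranes blocked with 5% skim milk for 2 h, primary antibody applied overnight at 4 °C, then secondary antibody and chemiluminescent detection of histone H3 methylation marks.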

[6] = target: T1, Protein cereblon/Histone-lysine N-methyltransferase EZH2 (Homo sapiens); test: PROTAC activity at CRBN E3 ligase/EZH2 in PRC2 complex in human SU-DHL-6 cells assessed as induction of RbAp48 degradation by measuring reduction in RbAp48 protein level at 1 uM incubated for 48 hrs by Western blot analysis; type: cell-based
Procedure, shortened: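 Cells cultured in DMEM or RPMI 1640 with 10% FBS and 1% penicillin-streptomycin, 37 °C, 5% CO2; exposed to 1 μM compound for 48 h. Lysates run on SDS-PAGE and transferred to nitrocellulose. Blocked 2 h in 5% skim milk, primary antibody overnight at 4 °C, then secondary antibody. Chemiluminescent detection of PRC2 subunits and H3K27me3.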

[7] = target: T1, Protein cereblon/Histone-lysine N-methyltransferase EZH2 (Homo sapiens); test: PROTAC activity at CRBN E3 ligase/EZH2 in PRC2 complex in human A2780 cells assessed as induction of EED degradation by measuring reduction in EED protein level at 1 uM incubated for 48 hrs by Western blot analysis; type: cell-based
Procedure, shortened: (§1)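 Cancer cell lines exposed to 1 μM compound for 48 h. Lysates immunoblotted (SDS-PAGE, nitrocellulose, 5% milk block, primary antibody overnight at 4 °C) for EZH2, SUZ12, EED, RbAp48 and H3K27me3. Bands quantified by densitometry and normalized to GAPDH.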

[8] = target: T1, Protein cereblon/Histone-lysine N-methyltransferase EZH2 (Homo sapiens); test: PROTAC activity at CRBN E3 ligase/EZH2 in PRC2 complex in human A2780 cells assessed as induction of RbAp48 degradation by measuring reduction in RbAp48 protein level at 1 uM incubated for 48 hrs by Western blot analysis; type: cell-based; procedure, shortened: as §1
[9] = target: T1, Protein cereblon/Histone-lysine N-methyltransferase EZH2 (Homo sapiens); test: PROTAC activity at CRBN E3 ligase/EZH2 in PRC2 complex in human WSUDLCL2 cells assessed as effect on SUZ12 mRNA expression at 1 uM incubated for 48 hrs by RT-qPCR analysis; type: cell-based
Procedure, shortened: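 WSU-DLCL-2 cells treated 48 h with 1 μM compound. Total RNA extracted with Trizol and reverse-transcribed. SYBR qPCR run as 95 °C 30 s, then 40 cycles of 95 °C 6 s and 60 °C 20 s. PRC2 subunit mRNA normalized to the DMSO-treated group; mean SD, t-test.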

[10] = target: T1, Protein cereblon/Histone-lysine N-methyltransferase EZH2 (Homo sapiens); test: PROTAC activity at CRBN E3 ligase/EZH2 in PRC2 complex in human WSUDLCL2 cells assessed as downregulation of EZH2 expression at 1 uM pretreated with GSK126 for 4 hrs followed by compound addition and measured after 48 hrs by Western blot analysis; type: cell-based
Procedure, shortened: (§2)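 WSU-DLCL-2 cells pretreated 4 h with the named inhibitor, then compound added and incubated a further 48 h. EZH2, SUZ12, EED and RbAp48 measured by western blot (nitrocellulose transfer, skim-milk block, primary antibody overnight at 4 °C, chemiluminescent detection).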

[11] = target: T1, Protein cereblon/Histone-lysine N-methyltransferase EZH2 (Homo sapiens); test: PROTAC activity at CRBN E3 ligase/EZH2 in PRC2 complex in human WSUDLCL2 cells assessed as increase in EED ubiquitination at 1 uM measured after 48 hrs by co-immunoprecipitation assay; type: cell-based
Procedure, shortened: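 WSU-DLCL-2 cells treated with 1 μM compound for 48 h and lysed in RIPA buffer. Lysates incubated with antibodies overnight at 4 °C, then 3 h with Protein G agarose beads at 4 °C. Proteins eluted in IP buffer and ubiquitination of the target probed by immunoblot.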

[12] = tested on: WSUDLCL2; test: Upregulation of TNFRSF21 mRNA expression in human WSUDLCL2 cells at 1 uM incubated for 48 hrs by qRT-PCR analysis; type: functional, cell-based
Procedure, shortened: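 WSU-DLCL-2 or Pfeiffer cells treated 48 h. Trizol RNA extraction, reverse transcription, SYBR qPCR (95 °C 30 s; 40 cycles of 95 °C 6 s, 60 °C 20 s). mRNA normalized to DMSO-treated cells; mean ± SD of three independent experiments, t-test.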

[13] = target: T1, Protein cereblon/Histone-lysine N-methyltransferase EZH2 (Homo sapiens); test: PROTAC activity at CRBN E3 ligase/EZH2 in PRC2 complex in human WSUDLCL2 cells assessed as downregulation of EZH2 expression at 1 uM pretreated with lenalidomide for 4 hrs followed by compound addition and measured after 48 hrs by Western blot analysis; type: cell-based; procedure, shortened: as §2
[14] = tested on: A549; test: Downregulation of […] mRNA expression in human A549 cells at 10 uM incubated for 48 hrs by qRT-PCR analysis; type: functional, cell-based
Procedure, shortened: (§3)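 Cells treated 48 h. Total RNA extracted with Trizol, reverse-transcribed, and SYBR RT-qPCR run: 95 °C 30 s, then 40 cycles of 95 °C 6 s and 60 °C 20 s. mRNA normalized to the DMSO-treated group. Mean SD of three independent experiments, t-test versus DMSO.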

[15] = tested on: NCI-H1299; test: Downregulation of ARL6IP mRNA expression in human NCI-H1299 cells at 10 uM incubated for 48 hrs by qRT-PCR analysis; type: functional, cell-based; procedure, shortened: as §3
[16] = tested on: MDA-MB-468; test: Downregulation of ARL6IP mRNA expression in human MDA-MB-468 cells at 10 uM incubated for 48 hrs by qRT-PCR analysis; type: functional, cell-based; procedure, shortened: as §3
[17] = tested on: A549; test: Antiproliferative activity against EZH2-knockdown human A549 cells assessed as inhibition of cell growth at 10 uM treated for 9 days by optical microscopic analysis; type: functional, cell-based; settings: time 9.0 day
Procedure, shortened: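 Cells seeded at 5 × 10³ per well, grown 24 h, then exposed to compound at 10 μM for 9 days with medium refreshed. Cells were photographed and counted on days 1, 3, 5, 7 and 9. For lines 1-2, EZH2-targeting or control shRNA was induced in the cells. Mean SD of three independent experiments; t-test against control.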

In the case of CCN(c1cc(-c2ccc(CN3CCN(CCCCCCCOc4cccc5c4C(=O)N(C4CCC(=O)NC4=O)C5=O)CC3)cc2)cc(C(=O)NCc2c(C)cc(C)[nH]c2=O)c1C)C1CCOCC1 (configuration not stated), the Activity [1] is reported as 81%, the Activity [2] is reported as “inactive” and the Activity [3] is reported as “inactive”. The Activity [4] was “Active”, the Activity [5] was “inactive” and the Activity [6] was “Active”. The Activity [7] was “Active”, the Activity [8] was “Active” and the Activity [9] was “inactive”. For the same compound, the Activity [10] was “inactive”, the Activity [11] was “Active” and the Activity [12] was “Active”. For the same compound, the Activity [13] was “inactive”, the Activity [14] was “Active” and the Activity [15] was “Active”. The Activity [16] was “Active” and the Activity [17] was “Active”.
